Columns and labels:
Details in all cases: in vivo
[1] = tested on: Rattus norvegicus; assay: Biodistribution in spleen of immature female rat after 3 hour administration of 3 micro Ci (111 kBq) in the absence of 60 microg estradiol; type: ADME, organism-based
How it was run: (§1)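 Immature female Long Evans rats (21–24 days, 45–70 g), three to five per group, given 125I-labeled steroid (3 μCi, 111 kBq) by lateral tail vein without anesthesia. Vehicle: ethanol diluted in saline with 1% Tween-80, final ethanol 9%, 0.22 μm filtered. +E2 groups received 60 μg unlabeled estradiol co-injected. Killed under ether at set times; tissues KCl-washed, blotted, weighed, gamma counted; %ID/g, mean with SE.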

[2] = tested on: Rattus norvegicus; assay: Biodistribution in muscle of immature female rat after 5 hour administration of 3 micro Ci (111 kBq) in the absence of 60 microg estradiol; type: ADME, organism-based, Muscle tissue; how it was run: as §1
[3] = tested on: Rattus norvegicus; assay: Biodistribution in lungs of immature female rat after 1 hr administration of 3 micro Ci (111 kBq) in the absence of 60 microg estradiol; type: ADME, organism-based, Lung
How it was run: (§2)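 Immature female Long Evans rats (21–24 days, 45–70 g), unanesthetized in retention cages, given 3 µCi (111 kBq) 125I-labeled steroid i.v. via lateral tail vein. Vehicle was ethanol diluted in saline containing 1% Tween-80, giving 9% ethanol final. The blocking group received 60 µg unlabeled estradiol co-injected. Rats were killed under ether by axillary bleeding, and tissues were KCl-washed and gamma-counted. Data are %ID/g, mean ± SE, n=3–5.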

[4] = tested on: Rattus norvegicus; assay: Biodistribution in thyroid of immature female rat after 3 hour administration of 3 micro Ci (111 kBq) in the absence of 60 microg estradiol; type: ADME, organism-based, Thyroid gland; how it was run: as §1
[5] = tested on: Rattus norvegicus; assay: Biodistribution in thyroid of immature female rat after 1 hr administration of 3 micro Ci (111 kBq) in the absence of 60 microg estradiol; type: ADME, organism-based, Thyroid gland; how it was run: as §1
[6] = tested on: Rattus norvegicus; assay: Biodistribution in uterus / spleen, muscle, lungs of immature female rat after 3 hour administration of 3 micro Ci (111 kBq) in the absence of 60 microg estradiol; type: ADME, organism-based
How it was run: (§3)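 Immature female Long Evans rats (21–24 days, 45–70 g), 3–5 per group, unanesthetized in retention cages, given 3 μCi (111 kBq) 125I-labeled steroid by lateral tail vein. Vehicle: ethanol diluted with saline containing 1% Tween-80, final ethanol 9%. +E2 group co-injected 60 μg unlabeled estradiol (1 h only). Killed under ether; tissues KCl-washed, weighed, gamma-counted. Output: %ID/g (mean, SE) and uterus to blood or nontarget (muscle, spleen, lungs) ratios.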

[7] = tested on: Rattus norvegicus; assay: Biodistribution in muscle of immature female rat after 1 hr administration of 3 micro Ci (111 kBq) in the presence of (+E2); type: ADME, organism-based, Muscle tissue; how it was run: as §1
[8] = tested on: Rattus norvegicus; assay: Biodistribution in uterus / spleen, muscle, lungs of immature female rat after 5 hour administration of 3 micro Ci (111 kBq) in the absence of 60 microg estradiol; type: ADME, organism-based; how it was run: as §3
[9] = tested on: Rattus norvegicus; assay: Biodistribution in liver of immature female rat after 5 hour administration of 3 micro Ci (111 kBq) in the absence of 60 microg estradiol; type: ADME, organism-based; how it was run: as §2
[10] = tested on: Rattus norvegicus; assay: Biodistribution in lungs of immature female rat after 12 hour administration of 3 micro Ci (111 kBq) in the absence of 60 microg estradiol; type: ADME, organism-based, Lung; how it was run: as §1
[11] = tested on: Rattus norvegicus; assay: Biodistribution in blood of immature female rat after 12 hour administration of 3 micro Ci (111 kBq) in the absence of 60 microg estradiol; type: ADME, organism-based; how it was run: as §2
[12] = tested on: Rattus norvegicus; assay: Biodistribution in lungs of immature female rat after 3 hour administration of 3 micro Ci (111 kBq) in the absence of 60 microg estradiol; type: ADME, organism-based, Lung; how it was run: as §1
[13] = tested on: Rattus norvegicus; assay: Biodistribution in kidney of immature female rat after 1 hr administration of 3 micro Ci (111 kBq) in the presence of (+E2); type: ADME, organism-based; how it was run: as §2
[14] = tested on: Rattus norvegicus; assay: Biodistribution in liver of immature female rat after 1 hr administration of 3 micro Ci (111 kBq) in the absence of 60 microg estradiol; type: ADME, organism-based; how it was run: as §2
[15] = tested on: Rattus norvegicus; assay: Biodistribution in fat of immature female rat after 5 hour administration of 3 micro Ci (111 kBq) in the absence of 60 microg estradiol; type: ADME, organism-based, Adipose tissue; how it was run: as §2
[16] = tested on: Rattus norvegicus; assay: Biodistribution in fat of immature female rat after 1 hr administration of 3 micro Ci (111 kBq) in the presence of (+E2); type: ADME, organism-based, Adipose tissue; how it was run: as §2
[17] = tested on: Rattus norvegicus; assay: Biodistribution in blood of immature female rat after 1 hr administration of 3 micro Ci (111 kBq) in the absence of 60 microg estradiol; type: ADME, organism-based; how it was run: as §2
[18] = tested on: Rattus norvegicus; assay: Biodistribution in thyroid of immature female rat after 12 hour administration of 3 micro Ci (111 kBq) in the absence of 60 microg estradiol; type: ADME, organism-based, Thyroid gland; how it was run: as §1
[19] = tested on: Rattus norvegicus; assay: Biodistribution in spleen of immature female rat after 12 hour administration of 3 micro Ci (111 kBq) in the absence of 60 microg estradiol; type: ADME, organism-based; how it was run: as §1
[20] = tested on: Rattus norvegicus; assay: Biodistribution in liver of immature female rat after 1 hr administration of 3 micro Ci (111 kBq) in the presence of (+E2); type: ADME, organism-based; how it was run: as §2
[21] = tested on: Rattus norvegicus; assay: Biodistribution in muscle of immature female rat after 3 hour administration of 3 micro Ci (111 kBq) in the absence of 60 microg estradiol; type: ADME, organism-based, Muscle tissue; how it was run: as §1
[22] = tested on: Rattus norvegicus; assay: Biodistribution in thyroid of immature female rat after 1 hr administration of 3 micro Ci (111 kBq) in the presence of (+E2); type: ADME, organism-based, Thyroid gland; how it was run: as §1
[23] = tested on: Rattus norvegicus; assay: Biodistribution in uterus / spleen, muscle, lungs of immature female rat after 1 hr administration of 3 micro Ci (111 kBq) in the presence of (+E2); type: ADME, organism-based
How it was run: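 Same in vivo procedure: immature female Long Evans rats (21–24 days), three to five per group, 3 μCi (111 kBq) tracer i.v. via tail vein in 9% ethanol/saline/1% Tween-80, ± 60 μg estradiol co-injected at 1 h. Uterus %ID/g (gamma counting) divided by blood, or by nontarget organ (muscle, spleen, lungs), %ID/g to give ratios.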

[24] = tested on: Rattus norvegicus; assay: Biodistribution in muscle of immature female rat after 12 hour administration of 3 micro Ci (111 kBq) in the absence of 60 microg estradiol; type: ADME, organism-based, Muscle tissue; how it was run: as §1
[25] = tested on: Rattus norvegicus; assay: Biodistribution in kidney of immature female rat after 12 hour administration of 3 micro Ci (111 kBq) in the absence of 60 microg estradiol; type: ADME, organism-based; how it was run: as §2
[26] = tested on: Rattus norvegicus; assay: Biodistribution in kidney of immature female rat after 1 hr administration of 3 micro Ci (111 kBq) in the absence of 60 microg estradiol; type: ADME, organism-based; how it was run: as §2

Row | Compound | ID/g [1] [%] | ID/g [2] [%] | ID/g [3] [%] | ID/g [4] [%] | ID/g [5] [%] | Uterus to nontarget tissue (spleen, muscle, lungs) uptake ratio [6] [%] | ID/g [7] [%] | ID/g [9] [%] | ID/g [10] [%] | ID/g [11] [%] | ID/g [12] [%] | ID/g [13] [%] | ID/g [14] [%] | ID/g [15] [%] | ID/g [16] [%] | ID/g [17] [%] | ID/g [18] [%] | ID/g [19] [%] | ID/g [20] [%] | ID/g [21] [%] | also measured
1 | C[C@@H]1Cc2cc(O)c(F)cc2[C@H]2CC[C@@]3(C)[C@@H](CC[C@@]3(O)/C=C\I)[C@H]12 | 0.74 | 0.29 | 0.56 | 202 | 205 | 7.35 | 0.29 | 2.51 | 0.25 | 0.32 | 0.36 | 0.62 | 2.19 | 2.2 | 1.58 | 0.45 | 745 | 0.47 | 1.83 | 0.32 | uterus to nontarget tissue ratio [8]: 8.94%; ID/g [22]: 204%; uterus-to-nontarget tissue uptake ratio [23]: 0.76%; ID/g [24]: 0.19%; ID/g [25]: 0.36%; ID/g [26]: 1.11%
2 | C[C@@H]1Cc2c(ccc(O)c2F)[C@H]2CC[C@@]3(C)[C@@H](CC[C@@]3(O)/C=C\I)[C@H]12 | 0.72 | 0.34 | 0.71 | 304 | 145 | 8.32 | 0.44 | 1.36 | 0.24 | 0.21 | 0.46 | 0.79 | 1.35 | 1.7 | 1.39 | 0.44 | 898 | 0.25 | 1.54 | 0.28 | ID/g [8]: 9.44%; ID/g [22]: 98%; uterus-to-nontarget tissue uptake ratio [23]: 0.88%; ID/g [24]: 0.16%; ID/g [25]: 0.29%; ID/g [26]: 1.07%
3 | C[C@@H]1Cc2cc(O)c(F)cc2[C@H]2CC[C@@]3(C)[C@@H](CC[C@@]3(O)/C=C/I)[C@H]12 | 0.43 | 0.21 | 0.54 | 197 | 78 | 3 | 0.31 | 1.38 | 0.12 | 0.12 | 0.28 | 0.49 | 2.29 | 1.28 | 1.48 | 0.29 | 446 | 0.12 | 2.28 | 0.15 | uterus to nontarget tissue ratio [8]: 3.61%; ID/g [22]: 114%; uterus-to-nontarget tissue uptake ratio [23]: 1.09%; ID/g [24]: 0.17%; ID/g [25]: 0.15%; ID/g [26]: 0.63%

Source: ChEMBL document CHEMBL1126849, “Synthesis of A-ring fluorinated derivatives of (17 alpha,20E/Z)-[125I]iodovinylestradiols: effect on receptor binding and receptor-mediated target tissue uptake” (J Med Chem, 1993)
